HCV core dimer = HCV core protein dimerization inhibition; inhibition, % at 5 µM; TR-FRET GST/Flag-core106 dimerization, 1536-well; actives 0.33% (n = 300,000);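 active = inhibition above the mean of all tested compounds plus 3 SD, set per screening campaign, cut at about 45% in these data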
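Test system: GST/Flag-tagged HCV core106 proteins; Medium: KF-containing HEPES buffer, pH 7.45, DTT, CHAPS, BSA; Times: compound-protein-antibody incubation 4 h at 22.5 °C; Detection: TR-FRET 671 and 617 nm emission; Benchmarks: wells lacking GST-core106 and wells with excess unlabelled core106.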
IMP-1 inhibitor = inhibitors of Pseudomonas aeruginosa IMP-1 metallo-beta-lactamase | actives 0.45% (n = 290,000) | purified IMP-1, nitrocefin hydrolysis, epi-absorbance fluorescence | inhibition, % at 5.6 µM;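 active = inhibition above the mean plus 3 SD of all compounds in the same screening run, cut at about 4.5% in these data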
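system = purified recombinant IMP-1 beta-lactamase | amount = 0.2 nM IMP-1, as dispensed | medium = HEPES buffer pH 7.1 with ZnSO4 and Brij 35 | times = 25 °C, 15 min preincubation, 25 min reaction | detection = plate fluorescence quenching by hydrolysis product, ex 480/em 530 nm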
VIM-2 inh = inhibitors of Pseudomonas aeruginosa VIM-2 metallo-beta-lactamase. purified VIM-2, nitrocefin hydrolysis, epi-absorbance fluorescence. inhibition, % at 5.6 µM. actives 0.89% (n = 290,000). AID 1527;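 active = inhibition above the mean of all tested compounds plus 3 SD, cutoff set per screening run, cut at about 7.5% in these data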;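 also: red hydrolysis product quenches plate fluorescence so inhibitors raise well fluorescence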
FID counter = fluorescent intercalator displacement, NS3 helicase counter-screen. inhibition, % at 7.9 µM. DNA fluorescent intercalator displacement, fluorescence. AID 1845. actives 0.17% (n = 290,000); in the data active = inhibition above about 37%;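 also: higher means more ethidium bromide displaced from hairpin DNA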
Of the large screens only hits and unclear results are named; the others gave an inactive call. An excerpt weighted towards active compounds, which were near 1.6% of everything screened.

Cc1nc2c(sc(=S)n2Cc2ccco2)c(=O)n1CC(=O)Nc1ccccc1F	IMP-1 inhibitor 6.0
CCOC(=O)c1cc(=O)[nH]c2ccccc12	none
Oc1cccc(C(=S)N2CCN(Cc3ccccc3)CC2)c1	none
CNC(=O)COC(=O)c1cc(-c2ccco2)nc2ccccc12	HCV core dimer 48
N#Cc1cc(C(=O)c2ccccc2O)cn(-c2ccc(Cl)cc2)c1=O	IMP-1 inhibitor 5.4
NCCNC(=O)Cn1c(=O)c2c3c(sc2n(Cc2ccccc2)c1=O)CCCC3	VIM-2 inh 8.2
COc1ccccc1C#Cc1ccc2c(=O)c3ccccc3n(C)c2c1	IMP-1 inhibitor 6.8
C(#Cc1ccccc1)C[N+]1(CC#Cc2ccccc2)CCCC1	none
CC(=O)[C@H]1[C@@H]2C(=O)N(c3cccc(Cl)c3)C(=O)[C@@H]2[C@H]2c3ccccc3C=CN21	HCV core dimer 58
CC(=O)c1c2c3c(c(Br)ccc3n(C)c1=O)C(=O)c1ccccc1-2	IMP-1 inhibitor 6.7, VIM-2 inh 31
O=C(NCc1ccc(F)cc1)C(c1ccncc1)N(C(=O)c1csnn1)C1CC1 (configuration not stated)	none
CCN1C(=O)c2cccc3c(S(=O)(=O)Nc4ccc(O)c(C(=O)O)c4)ccc1c23	VIM-2 inh 8.2
Cn1c(N)c(C(=O)COC(=O)c2cc(-c3ccco3)nc3ccccc23)c(=O)n(Cc2ccccc2)c1=O	HCV core dimer 47
Cc1cc(C)c2nc(C)cc(Nc3ccc(C(=O)N(C)C)cc3)c2c1	none
Cc1cc(=O)oc2c(CN3CCCC3)c(O)c(Cl)cc12	none
CN1CCN(CCNC(=O)c2ccc3nc(-c4ccc(F)cc4)c(-c4ccc(F)cc4)nc3c2)CC1	FID counter 47
CCN1CCN(CC(=O)Nc2c(OC)cccc2OC)CC1	IMP-1 inhibitor 5.5
Cc1cc(C(F)(F)F)c2c(=O)[nH]c(=O)n(Cc3ccccc3)c2n1	IMP-1 inhibitor 7.3
Cn1c(N)c(C(=O)COC(=O)c2ccnc3ccccc23)c(=O)n(C)c1=O	VIM-2 inh 9.7
O=C(NCc1cccs1)c1cc(C2CC2)on1	none
Cc1[nH][nH]c(=O)c1C(c1c(C)[nH][nH]c1=O)c1cn(Cc2cccc3ccccc23)c2ccccc12	none
OCCN1CCN(c2nc(-c3ccccc3)c3cc(Br)ccc3n2)CC1	VIM-2 inh 8.0
CCOC(=O)c1cccc(NC(=O)CSc2nc(N)cc(N)n2)c1	none
COc1ccc(C(=O)Nc2ccc(NC(=O)c3ccccc3)cc2)cc1S(=O)(=O)N1CCOCC1	none
CCCOC(=O)c1cc(=O)[nH]c2ccccc12	IMP-1 inhibitor 4.5
CSc1nnc(-c2cc[n+](C)cc2)n1CCO	IMP-1 inhibitor 4.9
CN(C)S(=O)(=O)c1cccc(-c2nn(-c3ccccc3)cc2/C=C(\C#N)c2nc3ccccc3[nH]2)c1	none
O=C(Nc1oc2ccccc2c(=O)c1-c1ccc(Br)cc1)c1ccco1	HCV core dimer 63
N#Cc1c(NC(=O)C(=O)NCCCN2CCOCC2)sc2c1CCCC2	none
CCOC(=O)c1cnc2c(cnn2C)c1NCCCN(C)C	VIM-2 inh 8.4
CCOc1ccccc1-n1c(SCC(=O)N(CC)CC)nnc1-c1ccccn1	IMP-1 inhibitor 5.7
COCCNC(=O)CNC(c1ccccc1)c1ccccc1	none
CN(C)c1ccc(/C=C(\NC(=O)c2ccccc2)C(=O)NCCCn2ccnc2)cc1	IMP-1 inhibitor 5.4
O=C(Nc1ccc(Br)cc1F)c1ccncc1	none
CCOC(=O)/C=C(C)\C=C\c1c[nH]c2ccccc12	none
CN(C)S(=O)(=O)c1cccc(-c2nn(-c3ccccc3)cc2/C=C2\SC(=S)NC2=O)c1	HCV core dimer 52
CC(C)CC(NC(N)=O)C(=O)Nc1ccc(Oc2ccccc2)cc1 (configuration not stated)	none
CCCc1nc2sc3c(SCC(=O)NCc4ccco4)ncnc3c2c2c1CCC2	IMP-1 inhibitor 14.7
CC(C)OCCCNC(=O)c1cc2c(=O)n(C)c3ccccc3c2n1C	VIM-2 inh 10
CCn1c(=S)sc2c(=O)n(CC(=O)NCCCc3ccccc3)c(C)nc21	IMP-1 inhibitor 12
CCc1ccc(NC(=O)C(NS(=O)(=O)c2ccc3c(c2)CCN3C(C)=O)C(C)C)cc1 (configuration not stated)	none
CCn1c2ccccc2c2cc(/C=N/NC(=O)c3ccncc3)ccc21	none
Cn1nnnc1SCc1ccc(CSc2nnnn2C)cc1	none
CC(NC(=O)c1ccccc1)C(=O)N/N=C/c1ccco1 (configuration not stated)	none
CCSc1nnc(NC(=O)CSc2nnc(CNC(=O)c3cc(OC)c(OC)c(OC)c3)o2)s1	none
N#CC1(c2ccc(NC(=O)c3ccccc3)cc2)CCCC1	none
Cc1c(Cl)c([N+](=O)[O-])nn1CCCC(=O)Nc1cccc(Cl)c1Cl	none
C=CCn1c2ccccc2c2nnc(SCC(=O)O)nc21	none
CCc1nn(CC(=O)NCCCN2CCOCC2)c(=O)c2cc3sccc3n12	none
C#CCOCCOCCOCCNc1nc(N2CCN(C(=O)[C@H]([C@@H](C)CC)n3cc([C@@H](N)CC(C)C)nn3)CC2)nc(N2CCN(C(=O)[C@H](CCCCN)n3cc([C@@H](N)C(C)CC)nn3)CC2)n1 (some centres not stated)	FID counter 45
O=S1(=O)N=CN(Cc2cccc(F)c2)c2ccccc21	none
CCOc1ccc(N2C(=O)C3Sc4[nH]c(=O)sc4C(/C=C/c4ccccc4)C3C2=O)cc1 (configuration not stated)	IMP-1 inhibitor 8.0
CCOc1ccc(Nc2cc(C)nc3ccc(C)cc23)cc1	none (no result: IMP-1 inhibitor, VIM-2 inh, FID counter)
COc1cccc(C2(O)CCN(C(=O)C3CC3)CC2)c1	none
C#CCOCCOCCOCCNc1nc(N2CCN(C(=O)[C@H](CCCCN)n3cc(CCCC)nn3)CC2)nc(N2CCN(C(=O)[C@H](CCCCN)n3cc(CCCC)nn3)CC2)n1	none
O=C(O)C1=C(C(=O)N2CCN(C(=O)c3ccco3)CC2)CCCC1	IMP-1 inhibitor 12
COC(=O)c1sc2nc(-c3ccco3)ccc2c1N	none
O=C1CC(N2C(=O)/C(=C/C=C/c3ccccc3)SC2=S)C(=O)N1c1ccccc1 (configuration not stated)	HCV core dimer 51
Cc1ccc(NC(=O)CN(c2ccc(Cl)cc2)S(=O)(=O)c2cc([N+](=O)[O-])ccc2Cl)cc1	none
c1ccc2c(c1)ncn2Cc1nnc2sc(-c3ccc4c(c3)OCO4)nn12	VIM-2 inh 9.6
CC(=O)c1ccc(N2CCN(CC(=O)NCc3ccccc3)CC2)cc1	IMP-1 inhibitor 6.5
N#Cc1cccc(NC(=O)CSc2ccc3c4c(cccc24)C(=O)c2ccccc2-3)c1	HCV core dimer 67
CCOC(=O)c1cnc2c(ccc3ccccc32)c1NCCN(C)C	VIM-2 inh 11.6, FID counter 45.5
CCCn1c(N)c(C(=O)CSc2nnnn2-c2ccc(O)cc2)c(=O)n(C)c1=O	none
Cc1cc(C(=O)OCC(=O)Nc2sc3c(c2C#N)CCC(C)C3)c2ccccc2n1 (configuration not stated)	HCV core dimer 53.1
CC1(C)Cc2c(sc(NC(=O)C(=O)NCCCN3CCOCC3)c2C(N)=O)CO1	none
Cc1c(C#N)c(O)n(C)c(=O)c1N=Nc1ccc(S(N)(=O)=O)cc1	VIM-2 inh 10.0 (no result: HCV core dimer)
Nc1[nH]nc2nc3ccccc3cc12	none

Source: PubChem
